High-throughput results as filed in PubChem.
RGS4 pot = potentiators or activators of RGS4 | HEK293 M3R/inducible RGS4, carbachol calcium flux Fluo4; active compounds read low | B-score at 10 µM | 310,000 tested, 0.92% active;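 active means B-score of the integrated calcium signal more than 4 SD below the library mean, with starting fluorescence not abnormally high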;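 further: negative B-score means reduced calcium response which marks RGS4 activation or potentiation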
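test system = HEK293 cells with stable M3R and inducible RGS4 | schedule = recording 10 s baseline at 1 Hz, 100 s post-agonist | technique = Fluo4-AM (2 µM) calcium-flux fluorescence, kinetic read | measure = Agonist-evoked peak-minus-minimum fluorescence over baseline, integrated ratio, B score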
RGS4 block = inhibitors of human RGS4 | 310,000 tested, 0.45% active | HEK293 M3R/RGS4 inducible, Fluo-4 calcium flux; active compounds read high; triggered by carbachol at its EC20 | P49798 | B-score at 10 µM;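 active means B-score, a plate-corrected calcium signal, over three deviations above library mean, with baseline fluorescence within five deviations of library mean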;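 further: RGS4 expression induced by doxycycline in cells with stable M3 receptor; B-score is computed from the integrated fluorescence ratio over baseline after carbachol; higher B-score means a larger calcium signal and so more RGS4 inhibition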
Target sequence (P49798 whole entry, looked up): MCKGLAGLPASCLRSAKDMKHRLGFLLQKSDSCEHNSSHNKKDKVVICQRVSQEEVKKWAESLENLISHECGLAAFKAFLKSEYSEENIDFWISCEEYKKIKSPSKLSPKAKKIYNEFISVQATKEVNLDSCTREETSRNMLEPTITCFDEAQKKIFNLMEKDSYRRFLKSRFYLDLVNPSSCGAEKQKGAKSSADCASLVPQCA
MrgX1 ag = agonists of human MrgX1 receptor; Q96LB2; MrgX1-HEK293 cells, Fluo-4 calcium fluorescence, agonist mode; active compounds read high; B-score at 10 µM; 310,000 tested, 0.44% active; AID 588627;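 active means calcium response B-score plate-corrected fluorescence ratio at least 3 library SD, with starting fluorescence B-score inside 5 SD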
Target sequence (Q96LB2 whole entry, looked up): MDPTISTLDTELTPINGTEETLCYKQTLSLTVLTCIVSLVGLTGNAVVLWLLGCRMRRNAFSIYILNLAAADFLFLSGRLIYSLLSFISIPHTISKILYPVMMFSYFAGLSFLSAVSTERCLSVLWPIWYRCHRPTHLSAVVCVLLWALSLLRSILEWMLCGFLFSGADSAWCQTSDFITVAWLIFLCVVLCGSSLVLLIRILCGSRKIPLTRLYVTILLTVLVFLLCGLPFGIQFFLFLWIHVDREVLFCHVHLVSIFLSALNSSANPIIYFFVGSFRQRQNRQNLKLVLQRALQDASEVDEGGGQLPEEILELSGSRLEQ
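times = overnight plating, then 30 min 37 °C plus 30 min room-temperature dye loading | assay system = stable human MrgX1 HEK293 cell line | input = fifteen thousand cells per well | signal = kinetic calcium dye fluorescence, Fluo-4 NW | dosing = compound delivered in addition one of three | read-out = B-scored fluorescence response ratio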
MrgX1 antagonist = human MrgX1 receptor antagonism, primary screen; Q96LB2; MRGX1-HEK293 calcium flux, Fluo-4, BAM8-22 antagonism; active compounds read low; B-score at 10 µM; 310,000 tested, 1.3% active; AID 588676;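 active means calcium-response B-score plate-corrected more than 3 library SD below zero, starting fluorescence within 5 deviations, no agonist response on first addition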;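 further: peak minus trough fluorescence over baseline after final BAM8-22 challenge near maximal dose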
MrgX1 PAM = human MrgX1 positive allosteric modulation, primary screen; Q96LB2; MrgX1-HEK293, Fluo-4 calcium flux, FDSS; active compounds read high; B-score at 10 µM; 310,000 tested, 0.63% active;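 active means plate-corrected calcium response at least 3 library SD above typical, normal starting fluorescence, not activating the receptor alone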;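 further: compound read alongside a low EC10 to EC30 dose of BAM8-22 agonist; peak minus trough fluorescence over baseline measured at the second addition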
MrgX1 antag conf = human MrgX1 receptor antagonism, re-confirmation screen; AID 602420; remaining BAM8-22 calcium response % of control (active compounds read low), % at 10 µM; shares compounds with MrgX1 antagonist; MrgX1-HEK293, BAM8-22 calcium flux, Fluo-4; active compounds read low; 2,300 tested, 19% active;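 active means remaining agonist calcium response no higher than 100% minus 3 SD of agonist-only control wells, with starting fluorescence near control levels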;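 further: agonist BAM8-22 given at a near maximal EC90 to ECmax level; peak minus minimum fluorescence divided by baseline after agonist addition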
HEK293 Ca flux = MrgX1 antagonist counter-screen hit in parental HEK293 cells. shares compounds with MrgX1 antagonist. Fluo-4 calcium fluorescence, FDSS. fluorescence ratio F(max-min)/F0 at 10 µM. 4,000 tested, 2% active;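 active means duplicate-averaged calcium fluorescence ratio at least three times the standard deviation of buffer wells, a nonspecific response in parental cells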
HEK293 Ca counter = activity in parental HEK293 cells without MrgX1; shares compounds with MrgX1 antagonist; parental HEK293 calcium flux, Fluo-4 fluorescence ratio; active compounds read high; fluorescence ratio F(max-min)/F0 at 10 µM; 4,000 tested, 0.4% active; AID 624114;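 active means calcium fluorescence ratio, averaged over duplicates, at least 3 SD of the buffer-well ratio, meaning a nonspecific response in receptor-free cells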;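 further: untransfected parental HEK293 lacking MrgX1 used as counterscreen for MrgX1 allosteric activators; fluorescence change taken during the second addition on a kinetic imager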
HEK293 Ca cntr2 = MrgX1 activator counter-screen hit in parental HEK293 cells | shares compounds with MrgX1 antagonist | Fluo-4 calcium fluorescence (FDSS); active compounds read high | fluorescence ratio F(max-min)/F0 at 10 µM | 4,000 tested, 8.7% active | AID 624115;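 active means calcium fluorescence ratio at least three times the spread of buffer wells, meaning a non-specific response in parental cells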
An asterisk follows results filed as active; i = inactive; nt = not tested or not shown. Only some compounds are listed: those with a hit (about 3.5% of all), similar ones and a draw of the others.

SMILES | RGS4 pot | RGS4 block | MrgX1 ag | MrgX1 antagonist | MrgX1 PAM | MrgX1 antag conf | HEK293 Ca flux | HEK293 Ca counter | HEK293 Ca cntr2
CC(=O)c1ccc(O)c(CSC2=NCCS2)c1 | i | i | i | i | i | nt | nt | nt | nt
O=C(NC(=Nc1nc2ccccc2o1)NC(=O)c1ccccc1)c1ccccc1 | i | i | i | i | i | nt | nt | nt | nt
CC(C)c1csc(CN2CCC(n3nccc3NC(=O)Cc3ccccc3)CC2)n1 | i | i | i | i | i | nt | nt | nt | nt
COc1cc(C(=O)Oc2ccccc2)ccc1OCc1c(C)noc1C | i | i | i | -6* | i | i | i | i | i
CCCCCCc1nnc(N)s1 | i | i | i | i | i | nt | nt | nt | nt
COCCn1c(=S)[nH]c2cc(OC)c(OC)cc2c1=O | i | i | i | -9.1* | i | i | i | i | i
CC(C)C(=O)Nc1ccc(C(=O)NNC(=S)NC(=O)c2ccccc2[N+](=O)[O-])cc1 | i | i | i | i | i | nt | nt | nt | nt
O=C(Nc1cccc(C(=O)N2CCCCCC2)c1)c1ccco1 | i | i | i | -4.7* | i | i | i | i | i
Cc1ccc(-c2cc(C(=O)NC3=NCCS3)c3ccccc3n2)cc1C | i | i | i | -4.9* | i | i | i | i | i
O=C(c1ccc(Cl)c(S(=O)(=O)N2CCCCC2)c1)N1CCN(c2ccccc2)CC1 | i | i | i | i | i | nt | nt | nt | nt
COc1ccccc1/C=N/NC(=S)NCc1ccco1 | i | i | i | i | i | nt | nt | nt | nt
CC1CCCCN1CC(=O)Nc1ccc(N2CCCCCC2)cc1 (stereo not given) | i | i | i | i | i | nt | nt | nt | nt
Nc1nnnn1/N=C/c1ccccc1OCc1ccc(Cl)cc1Cl | i | i | i | -4.8* | i | i | i | i | i
NS(=O)(=O)c1ccc(NNC(=O)c2sccc2Cl)cc1 | i | i | i | i | i | nt | nt | nt | nt
CC(C)C(=O)Nc1ccc2nn(-c3ccccc3)nc2c1 | i | i | i | i | i | nt | nt | nt | nt
CCN(CC)CCCn1c(=S)[nH]c2cc(OC)c(OC)cc2c1=O | i | i | i | i | i | nt | nt | nt | nt
O=C(NCCS(=O)(=O)NCCCc1ccccc1)c1ccccc1 | i | i | i | i | i | nt | nt | nt | nt
C#CCOCCOCCOCCNc1nc(N2CCN(C(=O)CCCCCCCCCCNC(=O)[C@@H](CCSC)n3cc(CCO)nn3)CC2)nc(N2CCN(C(=O)CCCCCCCCCCNC(=O)[C@H](CCCN=C(N)N)n3cc(C[C@@H](C)CC)nn3)CC2)n1 | nt | nt | i | i | i | nt | nt | nt | nt
Cc1ccccc1NC(=O)Cc1nc(CCl)cs1 | i | i | i | -5.4* | i | i | i | i | i
Cc1ccc(Nc2nnc(SCc3cc(=O)n4ccsc4n3)s2)c(C)c1 | i | i | i | -7* | i | i | i | i | i
O=C(Nc1ccc(Cl)cc1)[C@@H]1[C@@H]2C(=O)N(c3ccc(Cl)cc3)C(=O)[C@@H]2[C@H]2C=CC=NN21 | i | i | i | i | i | nt | nt | nt | nt
COc1cc2cc(C(=O)O)[nH]c2c(OC)c1OC | i | i | i | -5.7* | i | i | i | i | i
Cc1cc2nc(-c3ccc4c(c3)CCC4)ccn2n1 | i | i | i | i | i | nt | nt | nt | nt
CC(=O)Nc1cccc2c1C(=O)N(c1ccc(OC(C)=O)cc1)C2=O | i | i | i | i | i | nt | nt | nt | nt
CC1(C)CC2CC(C)(CN2CC(=O)C(C#N)c2ccccc2)C1 (stereo not given) | i | i | i | -8.7* | i | i | i | i | i
SMILES | RGS4 pot | RGS4 block | MrgX1 ag | MrgX1 antagonist | MrgX1 PAM | MrgX1 antag conf | HEK293 Ca flux | HEK293 Ca counter | HEK293 Ca cntr2
COc1cc2c(cc1OC)CN(C(=O)c1ccc(OC)c(S(=O)(=O)N3CCOCC3)c1)CC2 | i | i | i | -5.1* | i | i | i | i | i
O=C(O)CCC(=O)NCc1ccc(F)cc1 | i | i | i | -6.3* | i | i | i | i | i
O=C(CSc1nccc(-c2cccs2)n1)Nc1ccccc1 | i | i | i | i | i | nt | nt | nt | nt
COC(=O)c1ccc(Nc2ncnc3c2cnn3-c2cccc(C)c2)cc1 | i | i | i | -4.8* | i | i | i | i | i
Nc1nc(CN2CCCCCC2)nc(Nc2ccccc2)n1 | i | i | i | i | i | nt | nt | nt | nt
CCOC(=O)N1CCN(c2c(Nc3ccc4c(c3)OCCO4)c(=O)c2=O)CC1 | i | i | i | -6.8* | i | i | i | i | i
CN(C)N1C(N)=C(C#N)C(c2ccc(Br)cc2)C2=C1CC(C)(C)CC2=O (stereo not given) | i | i | i | i | i | nt | nt | nt | nt
CCCCOc1ccc(C(=O)NNC(=S)NC(=O)CC)cc1 | i | i | i | i | i | nt | nt | nt | nt
COc1ccc(-c2csc(NC(=O)CSc3nc(C)nc4sc(C(=O)O)c(C)c34)n2)cc1 | i | i | i | -6.4* | i | 72%* | i | i | i
COc1cnn(-c2ccc(Br)cc2)c(=O)c1SCc1ccccc1 | i | i | i | i | i | nt | nt | nt | nt
Cc1cc(C)c2c(CN3CCN(Cc4ccccc4)CC3)cc(=O)oc2c1 | i | i | i | i | i | nt | nt | nt | nt
COc1cccc(CN2CCC(C(=O)N3CCN(c4ccccc4F)CC3)CC2)c1OC | i | i | i | -9.2* | i | i | i | i | i
Cn1cccc1-c1nc2ccccc2n1Cc1ccccc1 | i | i | i | -4.9* | i | i | i | i | i
O=C(CCc1nnc(-c2ccsc2)o1)N1CCCCC1CCn1ccnc1 (stereo not given) | i | i | i | i | i | nt | nt | nt | nt
CC1CC(C)(C)CC2(C1)NC(=O)N(CC(=O)NC1CCCc3ccccc31)C2=O (stereo not given) | i | i | i | i | i | nt | nt | nt | nt
